The record followed here is ChEMBL document CHEMBL1123171, “Synthesis of delta 3-1-methylene-1-carbacephems” (1986).

For orientation: MIC means the lowest concentration found to suppress growth. Low values mean inhibition by little substance, high ones a need for much substance.

Experiment [1] deals with Bacillus subtilis. In words: In vitro antibacterial activity against B. subtilis( NCTC 8236). It counts as functional. In a few lines: (§1)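 Agar dilution MIC in diagnostic sensitivity test agar; inoculum 10^5–10^6 cfu/spot applied with a multipoint inoculator. Test compounds were racemic, so reported values are corrected: only one-half of the observed MIC is taken.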
The subject of experiment [2] is Escherichia coli. In words: In vitro antibacterial activity against Escherichia coli (ESS). The experiment is classed as functional. Put shortly: as §1
Experiment [3] relates to Staphylococcus aureus. Description: Compound was tested in vitro for the antibacterial activity against Staphylococcus aureus (ATCC 6538P). The experiment is classed as functional. Put shortly:
as §1

In experiment [4] the test system is Sarcina lutea (ATCC 9341). Description: In vitro antibacterial activity against Sarcina lutea (ATCC 9341).

Converted amounts (≈) assume the structure as drawn.

On to `C=C1C2[C@H](NC(=O)COc3ccccc3)C(=O)N2C(C(=O)O)=CC1(C)C` (some centres not stated), for which the MIC in experiment [1] worked out at 1.5 mg/L (≈ 4.21 µM); in experiment [2] it was 1.5 mg/L (≈ 4.21 µM); in experiment [3], 4 mg/L (≈ 11.2 µM); in experiment [4] it was 2 mg/L (≈ 5.61 µM).

As to `CC1=C(C(=O)O)N2C(=O)[C@@H](NC(=O)[C@H](N)c3ccccc3)[C@H]2SC1` [CEPHALEXIN ANHYDROUS], the MIC came to 1 mg/L (≈ 2.88 µM) in experiment [1], 1 mg/L (≈ 2.88 µM) in experiment [2], 0.3 mg/L (≈ 0.864 µM) in experiment [3] and 0.03 mg/L (≈ 0.0864 µM) in experiment [4].

Turning to `C=C1C2[C@H](NC(=O)C(N)c3ccccc3)C(=O)N2C(C(=O)O)=CC1(C)C` (some centres not stated), the MIC in experiment [1] was 1.5 mg/L (≈ 4.22 µM); in experiment [2] it was 5 mg/L (≈ 14.1 µM); in experiment [3], 8 mg/L (≈ 22.5 µM); in experiment [4], 0.12 mg/L (≈ 0.338 µM).
